Consider 31 molecules from ChEMBL document CHEMBL1122366, “Potential antiatherosclerotic agents. 3. Substituted benzoic and non benzoic acid analogues of cetaben” (1983).

In test [1] the test system is Rattus norvegicus. The experiment in a line: In vivo sterol lowering activity when dosed as 0.03 % of the diet. It is filed as functional. Summed up: (§1)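 Normal rats were dosed in the diet. Serum sterol and triglyceride levels were measured and expressed as the mean percent of control values. Significance versus control was reported at p < 0.05, 0.01 and 0.001.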
Test [2] has as its system Rattus norvegicus. The experiment in a line: In vivo triglyceride lowering activity dosed at 0.10 % of the diet. The format is functional. In outline:
as §1

Test [3] has as its system Rattus norvegicus. The experiment in a line: In vivo sterol lowering activity when dosed as 0.01 % of the diet. The format is functional. In outline: as §1
For test [4], the system named is Rattus norvegicus. The experiment in a line: In vivo triglyceride lowering activity when dosed at 0.03 % of the diet. The format is functional. In outline:
as §1

Test [5] deals with Rattus norvegicus. The experiment in a line: In vivo sterol lowering activity at dose of 0.10 % of the diet. The format is functional. Summed up:
as §1

Test [6] has as its system Rattus norvegicus. The experiment in a line: In vivo triglyceride lowering activity when dosed as 0.01 % of the diet. The format is functional. In outline: as §1
Test [7] has as its target T1, Sterol O-acyltransferase 1 (Rattus norvegicus) (UniProt O70536).
T1 sequence (whole entry): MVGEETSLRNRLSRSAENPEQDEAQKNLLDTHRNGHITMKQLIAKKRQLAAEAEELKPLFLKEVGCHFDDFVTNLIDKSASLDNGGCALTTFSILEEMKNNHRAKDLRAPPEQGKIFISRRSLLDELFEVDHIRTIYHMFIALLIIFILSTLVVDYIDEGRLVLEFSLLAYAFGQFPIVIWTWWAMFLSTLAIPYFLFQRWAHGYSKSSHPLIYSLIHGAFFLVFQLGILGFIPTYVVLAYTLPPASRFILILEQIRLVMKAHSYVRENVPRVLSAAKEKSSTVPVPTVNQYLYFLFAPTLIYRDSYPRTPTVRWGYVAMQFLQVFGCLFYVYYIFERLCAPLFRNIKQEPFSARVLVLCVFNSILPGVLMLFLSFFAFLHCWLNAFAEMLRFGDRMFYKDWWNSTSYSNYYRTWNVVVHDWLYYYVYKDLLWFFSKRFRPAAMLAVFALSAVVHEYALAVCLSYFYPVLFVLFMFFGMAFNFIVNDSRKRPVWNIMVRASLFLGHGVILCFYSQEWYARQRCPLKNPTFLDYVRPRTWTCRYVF
The experiment in a line: In vitro inhibition of acyl coenzyme A:cholesterol acyltransferase. On the set-up: concentration or dose not given beside the values. The note with it: concentration not given here. Summed up: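 Enzyme fatty acyl-CoA:cholesterol acyltransferase (ACAT), assayed in vitro at a single drug concentration of 5.2 μg/mL. The value is the mean percent inhibition of enzyme activity.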

Several values for one entry are separate records, joined by “and”; a condition that tells them apart may be missing. Equal values may be shown once.

On to `CCCCCCCCCCCCCCCCNc1ccc(C(=O)O)cc1Br`, for which the “serum sterol level, percent of control” value is 100% and 99% in test [1]; 93% and 97% in test [5]. For the same molecule, in test [2], the “serum triglyceride, percent of control” value is 91% and 100%. In addition, in test [3], the “serum sterol level, % of control” value was 92% and 101%. For the same molecule, the “serum triglyceride level, percent of control” value was 96% and 99% in test [4]; 95% and 104% in test [6].
Regarding `CCCCCCCCCCCCCCCCNc1ccc(C(=O)OCC)cc1C`, the “serum sterol level, percent of control” value was less than 87% in test [1] and 103% in test [5]. Also, in test [2], the “serum triglyceride, percent of control” value is given as 95%. Further, the “serum sterol level, % of control” value in test [3] is given as 92%. Moreover, the “serum triglyceride level, percent of control” value in test [4] is 94%; in test [6], 81%.
`Br.CCCCCCCCCCCCCCCCNc1ccc(COC(C)=O)cc1`: the “serum sterol level, percent of control” value in test [1] is 92%; in test [5], less than 85%. In test [2], the “serum triglyceride, percent of control” value is on record as 114%. In addition, the “serum sterol level, % of control” value in test [3] came out at 93%. For the same molecule, the “serum triglyceride level, percent of control” value in test [4] was determined as 135%; in test [6], 79%.
For `CCCCCCCCCCCCCCN(C)c1ccc(C(=O)O)cc1`, the figures for the “serum sterol level, percent of control” value in test [1] and in test [5] were 94% and 97%, respectively. In addition, in test [2], the “serum triglyceride, percent of control” value is on record as 103%. In test [3], the “serum sterol level, % of control” value worked out at 97%. Further, the “serum triglyceride level, percent of control” value in test [4] is 92%; in test [6], 82%.
In the case of `CCCCCCCCCCCCCCCCNc1ccc(C(=O)O)cc1` [CETABEN], the “serum sterol level, percent of control” value is listed as less than 71% in test [1] and less than 54% in test [5]. For the same molecule, the “serum triglyceride, percent of control” value in test [2] is less than 31%. In test [3], the “serum sterol level, % of control” value is on record as less than 72%. In addition, the “serum triglyceride level, percent of control” value was less than 45% in test [4] and less than 71% in test [6].
As for `CCCCCCCCCCCCCCCCNc1ccc(C#N)cc1`, the “serum sterol level, percent of control” value is on record as 92% in test [1] and 96% in test [5]. Moreover, the “serum triglyceride, percent of control” value in test [2] worked out at 75%. For the same molecule, in test [3], the “serum sterol level, % of control” value was found to be 86%. For the same molecule, the results for the “serum triglyceride level, percent of control” value in test [4] and in test [6] were 71% and 83%, respectively.
As to `CCCCCCCCCCCCCCCCNc1ccc(C(N)=O)cc1`, the “serum sterol level, percent of control” value in test [1] is on record as 102%; in test [5], less than 86%. Moreover, the “serum triglyceride, percent of control” value in test [2] worked out at 114%. The “serum sterol level, % of control” value in test [3] was found to be 100%.
Turning to `CCCCCCCCCCCCCCCCNCc1ccc(C(=O)O)cc1`, the “serum sterol level, percent of control” value is reported as less than 89% in test [1] and less than 88% in test [5]. The “serum triglyceride, percent of control” value in test [2] was 96%. Moreover, the “serum sterol level, % of control” value in test [3] is 97%. Further, the “serum triglyceride level, percent of control” value in test [4] was determined as 91%; in test [6] it was 86%.
For the molecule `CCCCCCCCCCCCCCCCN(CC)c1ccc(C(=O)[O-])cc1.[Na+]`, the “serum sterol level, percent of control” value in test [1] and in test [5] was 116% each time. In addition, the “serum sterol level, % of control” value in test [3] turned out to be 114%.
As to `CCCCCCCCCCCCCCCCNc1ccc(C(=O)OCCN(C)C)cc1.Cl`, the “serum sterol level, percent of control” value is less than 92% in test [1] and 92% in test [5]. For the same molecule, the “serum triglyceride, percent of control” value in test [2] was less than 59%. The “serum sterol level, % of control” value in test [3] came out at 99%. Also, the serum triglyceride level, percent of control is 73% in test [4] and 77% in test [6].
On to `CCCCCCCCCCCCCCCCCCN(C)c1ccc(C(=O)O)cc1`, for which the “serum sterol level, percent of control” value is listed as 92% in test [1] and 91% in test [5]. For the same molecule, the “serum triglyceride, percent of control” value in test [2] was less than 75%. Moreover, in test [3], the “serum sterol level, % of control” value came out at 101%. Moreover, the entries for the “serum triglyceride level, percent of control” value in test [4] and in test [6] were less than 61% and 86%, respectively.
For the molecule `CCCCCCCCCCCCCCCCNc1ccc(C(=O)OC)cn1`, the “serum sterol level, percent of control” value was 108% in test [1] and 114% in test [5].
The term inhibition denotes the drop in the measured response relative to a control, in per cent. As for `CCCCCCCCCCCCCCCCNc1ccc(C(=O)N2CCCC2)cc1`, the “serum sterol level, percent of control” value in test [1] was determined as 98%; in test [5], 101%. Moreover, the “serum triglyceride, percent of control” value in test [2] was determined as 95%. The “serum sterol level, % of control” value in test [3] is given as 113%. Moreover, in test [7], the inhibition came out at 59%. For the same molecule, the “serum triglyceride level, percent of control” value in test [6] came out at 75%.
For the molecule `CCCCCCCCCCCCCCCCNc1ccc(C(=O)OCC(COC)OC)cc1` (stereo not given), the results for the “serum sterol level, percent of control” value in test [1] and in test [5] were 83% and 82%, respectively. Also, in test [2], the “serum triglyceride, percent of control” value turned out to be 70%. Moreover, the “serum triglyceride level, percent of control” value in test [4] is reported as 62%. Also, the inhibition in test [7] was less than 24%.
For `CCCCCCCCCCCCCCCCNc1ccc(C(=O)OC)c(C)c1`, the “serum triglyceride, percent of control” value in test [2] is on record as less than 60%. The inhibition in test [7] stood at 0%. For the same molecule, the “serum sterol level, percent of control” value in test [5] was 99%.
With `CCCCCCCCCCCCCCCCNc1ccc(C(=O)OCC(COC(=O)CCCCCCCCCCCCCCC)OC(=O)CCCCCCCCCCCCCCC)cc1` (stereo not given), the “serum triglyceride, percent of control” value in test [2] was 75%. The inhibition in test [7] stood at 4%. In addition, in test [5], the “serum sterol level, percent of control” value is given as less than 80%.
As for `CCCCCCCCCCCCCCCCNc1ccc(C(C#N)O[Si](C)(C)C)cc1` (stereo not given), the “serum triglyceride, percent of control” value in test [2] was less than 36%. This molecule also showed an inhibition in test [7] of 0%. The “serum sterol level, percent of control” value in test [5] is reported as 82%.
Consider `CCCCCCCCCCCCCCCCNc1ccc(C(O)C(N)=O)cc1` (stereo not given), for which, in test [2], the “serum triglyceride, percent of control” value amounted to 57%. This molecule yielded an inhibition in test [7] of 34%. In test [5], the “serum sterol level, percent of control” value was determined as 94%.
For `CCCCCCCCCCCCCCCCNc1ccc(C(=O)N2CCCCC2)cc1`, the “serum triglyceride, percent of control” value in test [2] is on record as less than 61%. This molecule also came in with an inhibition in test [7] of less than 55%. Moreover, in test [5], the “serum sterol level, percent of control” value is 83%.
The corresponding values for `CCCCCCCCCCCCCCNc1ccc(C(=O)OCC(O)CO)cc1` (stereo not given) are less than 47%, 27% and less than 80%.
`CCCCCCCCCCCCCCCCNc1ccc(C(=O)Oc2cccnc2)cc1` registered a Diet in test [2] of 92%. In test [7], this molecule displayed an inhibition of less than 22%. For the same molecule, the “serum sterol level, percent of control” value in test [5] came out at 93%.
On to `CCCCCCCCCCCCCCCCNc1ccc(C(=O)N(C)C)cc1`, for which the “serum triglyceride, percent of control” value in test [2] came to 89%. The molecule further yielded an inhibition in test [7] of 48%. Further, the “serum sterol level, percent of control” value in test [5] is given as 93%.
As to `CCCCCCCCCCCCCCCCNc1ccc(C(=O)CCC(=O)OC)cc1`, the “serum sterol level, percent of control” value in test [1] is given as less than 81%; in test [5] it was less than 84%. For the same molecule, in test [2], the “serum triglyceride, percent of control” value is 86%. Besides, in test [4], the “serum triglyceride level, percent of control” value is on record as 93%. Besides, the inhibition in test [7] amounted to 7%.
For the molecule `C=CCOC(=O)c1ccc(NCCCCCCCCCCCCCCCC)cc1`, the “serum sterol level, percent of control” value is on record as 103% in test [1] and less than 81% in test [5]. The “serum triglyceride, percent of control” value in test [2] is on record as less than 70%. Besides, the “serum sterol level, % of control” value in test [3] was 94%. Further, in test [4], the “serum triglyceride level, percent of control” value was less than 60%. Besides, the inhibition in test [7] is less than 40%.
Regarding `CCCCCCCCCCCCCCCCNc1ccc(/C=N\N=C(\N)NCc2ccccc2)cc1`, the “serum triglyceride, percent of control” value in test [2] is on record as less than 49%. Also, the inhibition in test [7] is 0%. The “serum sterol level, percent of control” value in test [5] was determined as 94%.
Take `CCCCCCCCCCCCCCCCN(CCCCCCCCCCCCCCCC)c1ccc(CCC(=O)OCC)cc1`: in test [2], the “serum triglyceride, percent of control” value is reported as 84%. The molecule also displayed an inhibition in test [7] of 28%. In addition, the “serum sterol level, percent of control” value in test [5] is recorded as 94%.
The corresponding values for `CCCCCCCCCCCCCCCCN(CCCCCCCCCCCCCCCC)c1ccc(CCCC(=O)OCC)cc1` are 90%, 18% and 103%.
The corresponding values for `CCCCCCCCCCCCCCCCNc1ccc(CCCC(=O)OCC)cc1` are 76%, 0% and 99%.
Turning to `CCCCCCCCCCCCCCCCN(C(=O)C(F)(F)F)c1ccc(C(=O)NNC(C)=O)cc1`, in test [2], the “serum triglyceride, percent of control” value is given as less than 61%. This molecule showed an inhibition in test [7] of less than 50%. The “serum sterol level, percent of control” value in test [5] is on record as less than 81%.
The corresponding values for `CCCCCCCCCCCCCCCCNc1ccc(C(=O)OCC2COC(C)(C)O2)cc1` (stereo not given) are less than 68%, 0% and 86%.
The like results for `CCCCCCCCCCCCCCCCNc1ccc(C(=O)OCC(COC(=O)c2ccc(NCCCCCCCCCCCCCCCC)cc2)OC(C)=O)cc1` were, in that order, less than 63%, 2% and 89%.
